Experimental data published in ChEMBL document CHEMBL3526153, “Metabolism of gambogic acid in rats: a rare intestinal metabolic pathway responsible for its final disposition” (Drug Metab Dispos, 2011).

Key:
[1] = Retention time of the compound in Sprague-Dawley rat bile treated with gambogic acid at 4 mg/kg, iv measured over 24 hrs by LC-DAD-MS/MS analysis; type: ADME, organism-based; set-up: dose 4 mg/kg, route intravenous; details: in vivo
Summary of the method: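 SD rats, n=4, bile-duct cannulated under chloral hydrate and allowed 1 h recovery. GA 4 mg/kg i.v.; bile collected on ice, pooled 0–24 h. C18 LC-DAD-MS/MS at 0.25 mL/min with acetonitrile gradient (38% to 80%) in 10 mM ammonium acetate, 40 °C, negative ESI.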

Liver microsome [2] = test: Drug level in rat liver microsomes treated with gambogic acid at 50 uM preincubated for 10 mins followed by NADPH addition measured after 2 hrs in presence of GSH; type: ADME
Summary of the method: (§1)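 GA 50 μM in 1.0 mL 0.1 M PBS pH 7.4 with GSH 5.0 mM and NADPH 6.0 mM (final). Line 7 uses rat liver microsomes 1.0 mg/mL; line 2 omits microsomes. Preincubated 10 min at 37 °C, started with NADPH, run 2 h at 37 °C, duplicate. Quenched with ice-cold acetonitrile and dried. LC-MS/MS in negative ESI, isocratic 65% acetonitrile / 10 mM ammonium acetate.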

[3] = Drug level in PBS buffer treated with gambogic acid at 50 uM preincubated for 10 mins followed by NADPH addition measured after 2 hrs in presence of GSH and absence of liver microsomes; type: physicochemical; summary of the method: as §1
Plasma [4] = test: Drug metabolism in Sprague-Dawley rat plasma assessed as 10-OHGA formation at 4 mg/kg, iv measured over 4 hrs by LC-DAD-MS/MS analysis; type: ADME, organism-based; set-up: dose 4 mg/kg, route intravenous; details: in vivo
Summary of the method: (§2)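 Six SD rats dosed 4 mg/kg GA i.v. via tail vein. Tail-vein blood taken before and 0.033–4 h post-dose into heparinized tubes, centrifuged 3000 × g 10 min at 4 °C, and plasma pooled 0–4 h. 1 mL extracted with 4 mL ethyl acetate, dried under N2 at 40 °C, reconstituted. Isocratic C18 LC (68% acetonitrile), negative-ion ESI MS/MS.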

Liver microsome [5] = test: Drug metabolism in rat liver microsomes assessed as glucuronidation product formation at 50 uM preincubated for 10 mins followed by UDPGA addition for 2 hrs measured 1 hr post beta-glucuronidase treatment by LC-MS/MS analysis; type: ADME
Summary of the method: (§3)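 Dried UDPGA microsomal incubate reconstituted in 0.1 M Tris pH 6.8. For enzymatic hydrolysis, about 830 units β-glucuronidase, 37 °C for 1 h; control without enzyme. For alkaline hydrolysis, with or without 0.5 M NaOH (10 µL), 2 h at room temperature, then neutralized with acetic acid to about pH 7. Analyzed by LC-MS/MS.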

[6] = Drug level in Sprague-Dawley rat urine at 4 mg/kg, iv measured over 24 hrs by LC-DAD-MS/MS analysis; type: ADME, organism-based; set-up: dose 4 mg/kg, route intravenous; details: in vivo
Summary of the method: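 Urine collected from four SD rats and pooled 0–24 h after 4 mg/kg GA i.v. via tail vein; stored -20 °C until LC-MS/MS analysis (negative-ion ESI).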

[7] = Drug metabolism in Sprague-Dawley rat bile assessed as 10-alpha sulfonic gambogic acid formation of at 4 mg/kg, iv measured over 24 hrs by LC-DAD-MS/MS analysis; type: ADME, organism-based; set-up: dose 4 mg/kg, route intravenous; details: in vivo
Summary of the method: (§4)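 Four SD rats bile-duct cannulated under chloral hydrate anesthesia, allowed 1 h recovery, pre-dose bile taken. Dosed 4 mg/kg GA i.v. Bile collected on ice and pooled 0–24 h, stored -20 °C. Gradient C18 LC (acetonitrile/10 mM ammonium acetate), 40 °C column, negative-ion ESI MS/MS.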

[8] = Drug metabolism in intestine (unknown origin) assessed as 10-alpha sulfonic gambogic acid formation; type: ADME, tissue-based
Summary of the method: (§5)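 Intestinal contents from undosed rats homogenized in 5 mL water, spiked with 100 µL of 1.0 mg/mL GA, incubated at 37 °C about 24 h, in duplicate. 1 mL extracted with ethyl acetate. LC-MS/MS in negative ESI with SIM at m/z 709.3.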

[9] = Drug metabolism in rat liver microsomes assessed as SULT-mediated sulfonation; type: ADME
Liver microsome [10] = test: Drug metabolism in rat liver microsomes assessed as glucuronidation product formation at 50 uM preincubated for 10 mins followed by UDPGA addition for 2 hrs measured 2 hrs post NaOH treatment by LC-MS/MS analysis; type: ADME; summary of the method: as §3
[11] = Retention time of the compound in Sprague-Dawley rat bile at 4 mg/kg, iv measured over 24 hrs by LC-DAD-MS/MS analysis; type: ADME, organism-based; set-up: dose 4 mg/kg, route intravenous; details: in vivo; summary of the method: as §4
[12] = Drug metabolism in Sprague-Dawley rat gut assessed as formation of 10-beta sulfonic gambogic acid at 4 mg/kg, iv; type: ADME, organism-based; set-up: dose 4 mg/kg, route intravenous; details: in vivo
Liver microsome [13] = test: Drug metabolism in rat liver microsomes assessed as 9,10-epoxyl-gambogic acid formation at 50 uM preincubated for 10 mins by LC-MS/MS analysis in absence of NADPH; type: ADME
Summary of the method: (§6)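 GA 50 µM with rat liver microsomes 1.0 mg/mL in 0.1 M PBS pH 7.4, pre-incubated 10 min at 37 °C. Started with NADPH (6.0 mM final) and run 1 h at 37 °C. Controls lacked NADPH or microsomes; duplicate. Stopped with ice-cold acetonitrile, centrifuged, supernatant dried and reconstituted. Isocratic LC (65% acetonitrile), negative-ion ESI MS/MS.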

[14] = Drug metabolism in Sprague-Dawley rat feces assessed as 10-OHGA formation at 4 mg/kg, iv measured over 24 hrs by LC-DAD-MS/MS analysis; type: ADME, organism-based; set-up: dose 4 mg/kg, route intravenous; details: in vivo
Summary of the method: (§7)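 SD rats (250 ± 20 g), 4 mg/kg GA injection given i.v. via tail vein in 2 mL; feces from four rats pooled 0–24 h, stored -20 °C. Feces (0.6 g) homogenized in acetonitrile-water 50:50, sonicated, centrifuged, filtered, then extracted with ethyl acetate, dried under N2 at 40 °C, reconstituted in mobile phase. Gradient C18 LC, negative-ion ESI MS/MS.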

[15] = Drug metabolism in Sprague-Dawley rat feces assessed as formation of 9,10-epoxyl-gambogic acid at 4 mg/kg, iv measured over 24 hrs by LC-DAD-MS/MS analysis; type: ADME, organism-based; set-up: dose 4 mg/kg, route intravenous; details: in vivo; summary of the method: as §7
[16] = Drug metabolism in Sprague-Dawley rat gut assessed as formation of 10-alpha sulfonic gambogic acid at 4 mg/kg, iv; type: ADME, organism-based; set-up: dose 4 mg/kg, route intravenous; details: in vivo
Liver microsome [17] = test: Drug metabolism in rat liver microsomes assessed as glucuronidation product formation at 50 uM preincubated for 10 mins followed by UDPGA addition measured after 2 hrs by LC-MS/MS analysis; type: ADME
Summary of the method: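 GA 50 µM with alamethicin-treated rat liver microsomes 1.0 mg/mL and saccharic acid-1,4-lactone 6 mM in 0.05 M Tris-HCl pH 7.4, pre-incubated 10 min at 37 °C. Started with UDPGA (6.0 mM) and run 2 h at 37 °C. Controls lacked UDPGA or microsomes; duplicate. Acetonitrile quench, gradient LC, negative-ion ESI MS/MS.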

[18] = Drug metabolism in Sprague-Dawley rat bile assessed as formation of 10-beta sulfonic gambogic acid at 4 mg/kg, iv measured over 24 hrs by LC-DAD-MS/MS analysis; type: ADME, organism-based; set-up: dose 4 mg/kg, route intravenous; details: in vivo; summary of the method: as §4
[19] = Drug metabolism in Sprague-Dawley rat feces assessed as formation of glucuronidation product at 4 mg/kg, iv measured over 24 hrs by LC-DAD-MS/MS analysis; type: ADME, organism-based; set-up: dose 4 mg/kg, route intravenous; details: in vivo; summary of the method: as §7
[20] = Drug excretion in Sprague-Dawley rat feces at 2 mg/kg, iv measured within 48 hrs; type: ADME, organism-based; set-up: dose 2 mg/kg, route intravenous; details: read-out: Drug excretion
Plasma [21] = test: Drug level in Sprague-Dawley rat plasma at 4 mg/kg, iv measured over 4 hrs by LC-DAD-MS/MS analysis; type: ADME, organism-based; set-up: dose 4 mg/kg, route intravenous; details: in vivo; summary of the method: as §2
[22] = Drug level in Sprague-Dawley rat feces at 4 mg/kg, iv measured over 24 hrs by LC-MS/MS analysis; type: ADME, organism-based; set-up: dose 4 mg/kg, route intravenous; details: in vivo; summary of the method: as §7
[23] = Drug metabolism in rat liver microsomes assessed as CYP450-mediated 10-OHGA formation at 50 uM preincubated for 10 mins followed by NADPH addition measured after 1 hr by LC-DAD-MS/MS analysis; type: ADME; summary of the method: as §6
[24] = Drug metabolism in intestine (unknown origin) assessed as 10-beta sulfonic gambogic acid formation; type: ADME, tissue-based; summary of the method: as §5
[25] = Drug metabolism in rat liver microsomes assessed as CYP450-mediated 9,10-epoxyl-gambogic acid formation at 50 uM preincubated for 10 mins followed by NADPH addition measured after 1 hr by LC-DAD-MS/MS analysis; type: ADME; summary of the method: as §6

**Q.** For `CC(C)=CCC[C@]1(C)C=Cc2c(O)c3c(c(CC=C(C)C)c2O1)O[C@]12C(C3=O)C(SC[C@H](NC(=O)CC[C@H](N)C(=O)O)C(=O)NCC(=O)O)[C@@H]3C[C@H]1C(C)(C)O[C@@]2(C/C=C(/C)C(=O)O)C3=O` (stereo not given in full), which Retention_time [1] is on record?
**A.** Its Retention_time is 5.7 min.

**Q.** What about the Drug metabolism (Liver microsome [2]) of the same compound?
**A.** The Drug metabolism was “metabolite_detected”.

**Q.** And the Drug metabolism [3]?
**A.** The Drug metabolism was “metabolite_detected”.

**Q.** With `CC(C)=CCC[C@]1(C)C=Cc2c(O)c3c(c(CC=C(C)C)c2O1)O[C@]12C(=C[C@@H]4C[C@H]1C(C)(C)O[C@@]2(C/C=C(/C)C(=O)O)C4=O)C3=O` [GAMBOGIC ACID] as the compound, how does the Drug metabolism (Plasma [4]) read?
**A.** Its Drug metabolism is “metabolite_detected”.

**Q.** What about the Drug metabolism (Liver microsome [5]) of the same compound?
**A.** The Drug metabolism was “metabolite_not_detected”.

**Q.** What about the Drug uptake [6] of the same compound?
**A.** The Drug uptake was “Not Active”.

**Q.** And the Drug metabolism [7]?
**A.** The Drug metabolism was “metabolite_not_detected”.

**Q.** And the Drug metabolism [8]?
**A.** Its Drug metabolism is “metabolite_detected”.

**Q.** What about the Drug metabolism [9] of the same compound?
**A.** The Drug metabolism was “metabolite_not_detected”.

**Q.** What about the Drug metabolism (Liver microsome [10]) of the same compound?
**A.** The Drug metabolism was “metabolite_not_detected”.

**Q.** What about the Retention_time [11] of the same compound?
**A.** The Retention_time was 44.8 min.

**Q.** And the Drug metabolism [12]?
**A.** Its Drug metabolism is “metabolite_detected”.

**Q.** What about the Drug metabolism (Liver microsome [13]) of the same compound?
**A.** Its Drug metabolism is “metabolite_not_detected”.

**Q.** What about the Drug metabolism [14] of the same compound?
**A.** Its Drug metabolism is “metabolite_detected”.

**Q.** What about the Drug metabolism [15] of the same compound?
**A.** The Drug metabolism was “metabolite_detected”.

**Q.** And the Drug metabolism [16]?
**A.** The Drug metabolism was “metabolite_detected”.

**Q.** What about the Drug metabolism (Liver microsome [17]) of the same compound?
**A.** The Drug metabolism was “metabolite_detected”.

**Q.** What about the Drug metabolism [18] of the same compound?
**A.** Its Drug metabolism is “metabolite_not_detected”.

**Q.** And the Drug metabolism [19]?
**A.** Its Drug metabolism is “metabolite_detected”.

**Q.** And the dose excreted at 48 h [20]?
**A.** Its dose excreted at 48 h is 1.04%.

**Q.** And the Drug uptake (Plasma [21])?
**A.** Its Drug uptake is “Active”.

**Q.** And the Drug uptake [22]?
**A.** The Drug uptake was “Active”.

**Q.** And the Drug metabolism [23]?
**A.** Its Drug metabolism is “metabolite_detected”.

**Q.** What about the Drug metabolism [24] of the same compound?
**A.** Its Drug metabolism is “metabolite_detected”.

**Q.** What about the Drug metabolism [25] of the same compound?
**A.** Its Drug metabolism is “metabolite_detected”.
